Screening results: PubChem, several laboratories
CSC inhib = blocks cancer stem cells; inhibition, % at 7.5 µM; hit rate 1.1% among 300,000; cancer stem cell-like cells viability, luminescence; in the data active means inhibition above about 75%; tested in HMLE shEcad cells
Mot1-301 SUMO = SUMOylation pathway inhibition by Mot1-301 growth rescue. S. cerevisiae Mot1-301 growth rescue, ATP luminescence, 38.5C; percent above DMSO median, 100 means doubled. growth rescue, % at 18.8 µM. hit rate 1% among 320,000;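 active means every valid replicate shows activation above 250% relative to neutral control wells; inactive means the rest, any valid replicate at or below 250%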
T cruzi inh = blocks replication of Trypanosoma cruzi; inhibition, % (concentration not given with the values); T. cruzi beta-gal in NIH3T3, luminescence, 90 h; hit rate 1.4% among 300,000;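 active means mean inhibition across valid replicates above about 55%, limit read from the data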;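 further: signal also drops with host cell toxicity which is not excluded here; higher percent means less beta-gal luminescence so fewer parasites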
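Assay system: NIH/3T3 host cells with β-galactosidase reporter T. cruzi; input: 5,000 host fibroblasts per well; compound: single 50 nL compound addition per well in DMSO; timing: ≥90 h infection period, 3 h prior cell attachment; measured by: GalScreen β-gal luminescence, detergent lysis, 60 min; evaluation: percent inhibition of parasite-derived β-gal signal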
Beta cell apopt = beta cell apoptosis inhibition; INS-1E cytokine-induced death, ATP luminescence, 48 h; percent of positive-control rescue, neutral wells zero; protection from apoptosis, % (no concentration beside the values); hit rate 0.8% among 300,000; AID 435005;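 active means Every replicate reaches about 75%, or at least half do and their mean reaches it too, limit read from the data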;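 further: higher means more ATP so stronger rescue from cytokine killing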
WT yeast gro inh = growth inhibition of WT yeast, mitochondrial fusion screen; mitochondrial fusion phenotypic screen, WT strain; inhibition, % at 10 µM; hit rate 2.1% among 190,000; AID 1362; in the data active means inhibition above about 58%; tested in S. cerevisiae
Efflux pump inh = blocks antifungal efflux pumps in multiplex yeast assay; S. cerevisiae Candida pump triplex, Nile Red efflux; inhibition, % at 10 µM; hit rate 0.44% among 330,000;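 active means plate passing quality check with inhibition over a set limit, or well fluorescence over plate mean plus 4 SD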;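 further: Nile Red retained in pooled yeast measured as flow cytometry median fluorescence; higher means more Nile Red kept so more efflux inhibition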
A number is an active result; - = inactive; ? = inconclusive; . = no result given. This is a sample that favours compounds with a hit; in the whole collection about 4.8% have one here.

SMILES | CSC inhib | Mot1-301 SUMO | T cruzi inh | Beta cell apopt | WT yeast gro inh | Efflux pump inh
Cc1cc(N2CCOCC2)nc(-c2ccc([N+](=O)[O-])cc2)n1 | - | - | - | - | - | -
COC(=O)c1cc2c(ccn2-c2ccc(F)cc2)n1Cc1ccc(OC(C)=O)cc1 | - | - | 58 | - | - | -
CCOC(=O)C1=C(C)NC(=NC)SC1c1ccccc1 (stereo unspecified) | - | - | - | - | - | -
O=C(Nc1nc2ccccc2[nH]1)c1ccccc1F | 124 | - | - | 89 | - | -
N#Cc1ccc(OCC(=O)Nc2ccc(S(=O)(=O)N3CCOCC3)cc2)cc1 | . | . | . | . | . | -
Cc1ccc(S(=O)(=O)Nc2cccc3cccnc23)cc1 | 78.1 | - | - | - | - | -
CCCCN(CCCC)S(=O)(=O)c1ccc(NC(=O)c2ccc([N+](=O)[O-])cc2Cl)cc1 | - | - | 79 | - | - | -
O=C(NCCc1c[nH]c2ccccc12)c1cc([N+](=O)[O-])cc([N+](=O)[O-])c1 | - | - | 69 | - | . | -
Cc1ccc(S(=O)(=O)Nc2ccccc2CNc2ccccn2)cc1 | - | - | - | - | - | -
CNC(=S)NNC(=O)c1cccn(Cc2ccc(Cl)cc2Cl)c1=O | - | 335.9 | - | - | - | -
CCCCNc1c(-c2ccc(OC)c(SC3CCCCC3)c2)nc2cc(C)ccn12 | 92 | - | - | - | . | -
COc1cccc(-c2c(NC(=O)c3ccco3)oc3ccccc3c2=O)c1 | - | 519 | - | - | . | -
CC1C/C(=C/c2ccccn2)C(=O)/C(=C/c2ccccn2)C1 (stereo unspecified) | - | - | 58 | - | 87 | -
CCc1cc2cccc(C)c2nc1SCC(=O)Nc1cc(C)on1 | - | - | - | - | - | -
CC(=O)NC(Cc1ccc(F)cc1)C(=O)NC1CCN(C(=O)Nc2ccc(F)cc2)CC1 (stereo unspecified) | - | - | - | - | . | -
NS(=O)(=O)c1cccc(NC(=O)CCN2C(=O)C3CCCCC3C2=O)c1 (stereo unspecified) | . | - | . | - | . | -
CC(C)OC(=O)C(C(=O)C(F)(F)F)c1cc(NS(=O)(=O)c2ccc3ccccc3c2)c2ccccc2c1O (stereo unspecified) | - | - | - | - | 62 | -
O=C(O)c1cccc(-c2ccc(/C=N/Nc3ccc([N+](=O)[O-])cc3)o2)c1 | - | 311 | - | - | . | -
CC(C)COc1ccc(-c2nnc(-c3ccco3)o2)cc1 | - | - | - | - | - | -
Cc1ccc(Nc2ncccc2C(=O)NCc2cccs2)c(C)c1 | - | - | - | - | 67.2 | -
CCC(O)(CC)C(=O)N/N=C/c1cc(Br)cc(Br)c1O | ? | 494 | - | - | . | -
Cc1cc(C)n(CC(O)Cn2c3ccc(Cl)cc3c3cc(Cl)ccc32)c(=O)n1 (stereo unspecified) | - | - | - | - | 96.8 | -
COc1ccc(Nc2nc(N3CCCC3)nc3ccccc23)c(OC)c1 | - | - | 65 | - | - | -
COc1cc(C(=O)NCC(c2ccccc2)N(C)C)ccc1OCc1c(C)noc1C (stereo unspecified) | . | - | . | - | . | -
Cc1c(C)n(Cc2ccccc2)c2ccc(C(=O)OCCCN(C)C)cc12 | - | - | 60.5 | - | 87.4 | -
SMILES | CSC inhib | Mot1-301 SUMO | T cruzi inh | Beta cell apopt | WT yeast gro inh | Efflux pump inh
O=C(NCCc1c[nH]c2ccccc12)OCCCCOC(=O)NCCc1c[nH]c2ccccc12 | - | - | - | - | . | -
CC1CN(S(=O)(=O)c2cccc(C(=O)OC(C)C(=O)NC3CCCCC3C)c2)CC(C)O1 (stereo unspecified) | - | - | - | - | . | -
O=C(Nc1ccccc1N1CCOCC1)c1ccc(Cl)c(S(=O)(=O)N2CCCC2)c1 | . | - | . | - | . | -
Nc1cc(S(=O)(=O)Nc2cc(Cl)ccc2Cl)ccc1N1CCCC1 | - | - | - | - | . | -
O=C(CS(=O)c1cccc(C(F)(F)F)c1)Nc1ccccc1Cl (stereo unspecified) | - | . | - | - | - | -
COc1ccccc1C(=O)NC(=O)COC(=O)CNC(=O)c1ccccc1 | - | . | - | . | . | -
Cn1c(=O)c2sccc2n2c(CCCC(=O)NCc3ccc(F)cc3)nnc12 | - | - | - | - | . | -
COc1cc(/C=N/Nc2ccccc2)ccc1O | - | - | - | - | . | -
C1=C(CCNc2ncnc3c2[nH]c2ccccc23)CCCC1 | 77 | - | . | 130 | 87 | -
COc1ccc(-c2csc(NC(=O)c3ccccc3F)n2)cc1 | - | - | - | - | . | -
Cc1ccccc1OCC(=O)NNC(=O)c1cc(S(=O)(=O)N2CCOCC2)ccc1N1CCCC1 | - | - | - | - | . | -
COc1ccc(NC(=O)C2CC(=O)N(Cc3ccco3)C2)cc1Cl (stereo unspecified) | . | - | . | - | . | -
CC1CCC(NC(=O)CN2C(=O)NC3(CCCCC3C)C2=O)CC1 (stereo unspecified) | - | - | . | - | . | -
Cc1nc(N2CCN(c3ccccn3)CC2)c2c(C)c(C(=O)N3CCN(c4ccc(F)cc4)CC3)sc2n1 | . | - | - | - | . | 0.5
CCNC(=S)N/N=C(\C)c1ccc2ccccc2c1 | - | - | - | - | 72 | -
CCCCn1c(NC(=O)c2ccccc2)nc2ccccc21 | - | - | 55.6 | - | - | -
O=C(CN1CCN(c2cccc(Cl)c2)CC1)NCc1ccccc1 | - | - | - | - | . | -
CCOC(=O)c1cnc(SC)nc1Oc1cccc(NS(=O)(=O)c2ccc(Cl)cc2)c1 | - | - | - | - | - | -
CCCCCCCCCCCC(=O)c1c(O)cccc1O | - | - | - | - | 94.8 | -
Cc1cccc(C(=O)NC(C(=O)Nc2ccccc2N2CCOCC2)C(C)C)c1 (stereo unspecified) | - | - | - | - | - | -
CCCOc1nc2c(c(=O)n(C)c(=O)n2C)n1Cc1cccc2ccccc12 | - | - | - | 103 | - | -
CC1=C(C(=O)Nc2ccccc2F)C(c2ccsc2)C2=C(CC(c3ccccc3)CC2=O)N1 (stereo unspecified) | - | - | 56.1 | - | - | -
O=C(/C=C/c1ccccc1)NC(NC(=S)Nc1ccc(Cl)cc1)C(Cl)(Cl)Cl (stereo unspecified) | - | - | 72.0 | - | - | -
Cc1nc(Nc2ccccc2)sc1-c1ccccc1 | - | - | - | - | 64 | -
CC(C)(C)c1nc(SCC(=O)Nc2nc3c(s2)CCCC3)c2ccccc2n1 | 119.5 | - | 59.2 | - | - | -
SMILES | CSC inhib | Mot1-301 SUMO | T cruzi inh | Beta cell apopt | WT yeast gro inh | Efflux pump inh
S=C(NCc1ccccc1)N1CCN(c2cccc(Cl)c2)CC1 | - | - | - | - | 70 | -
Cc1ccc(-c2nc(NC(=O)CSc3nnc(C)s3)ns2)cc1 | - | - | - | - | - | -
Cc1cc(=O)oc2cc(OCC3CC(c4ccc(N(C)C)cc4)=NO3)ccc12 (stereo unspecified) | - | - | - | - | - | -
O=C(/C=C/c1ccccc1[N+](=O)[O-])Nc1cccc(S(=O)(=O)NC2=NCCCCC2)c1 | . | . | . | . | . | -
O=C(NCCc1ccc(Cl)cc1)C1COc2ccccc2O1 (stereo unspecified) | - | - | - | . | . | -
CCOC(=O)C1CCN(S(=O)(=O)c2cccc3nonc23)CC1 | - | - | - | - | - | -
CCC(C)(C)c1ccc(OCCCC[n+]2cccc(C)c2)c(C(C)(C)CC)c1 | . | . | 60 | . | 98 | .
CCc1ccc(NS(=O)(=O)c2ccc(OC)c(C)c2)cc1 | - | - | - | - | 59 | -
CC1Sc2ccc(S(=O)(=O)N3CCC(C(=O)Nc4ccc(Cl)cc4)CC3)cc2NC1=O (stereo unspecified) | - | - | - | 112.6 | . | -
Nc1nc(-c2ccc(Br)cc2)cs1 | - | - | - | - | - | -
